Diaph act CS: compounds boosting diaphorase resazurin reduction – biochemical, uHTS, resorufin fluorescence, counter-screen for diaphorase-coupled primary assays, primary screen; Diaphorase/resazurin coupled assay, 16 min; hits give high values; 1 = vehicle wells, 0 = NADH-free wells; activation factor at 20 µM; 190,000 compounds, 0.005% hits; AID 1229, 2008;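 active = diaphorase activity raised at least twofold by the compound at 20 µM; inactive = activation factor below 2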
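test system = bacterial diaphorase enzyme (C. kluyveri) | quantity = enzyme 0.07 U/mL final | reagent = NADH substrate 0.114 mM plus resazurin dye 0.1 mM, final | incubation = 16 min enzyme reaction, ambient temperature | buffer or medium = HEPES pH 7.4 buffer with MgCl2 and Tween 20 | signal = fluorescence of resorufin, 544 nm excitation, 590 nm emission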
PfG6PD inh: PfG6PD enzyme inhibitors, primary screen, biochemical, fluorescence intensity, uHTS; AID 504690, 2011; glucose-6-phosphate dehydrogenase-6-phosphogluconolactonase (Plasmodium falciparum 3D7); inhibition, % at 20 µM; 350,000 compounds, 0.78% hits; PfGluPho enzyme, NADPH resazurin-diaphorase fluorescence;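 active = inhibition reaching at least a set limit at 20 µM in the primary screen, cut at about 59% in these data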
Diaphorase inh: diaphorase inhibitors and chemical oxidizers, primary screen, counter-screen for diaphorase-coupled primary assays, biochemical, uHTS, resorufin fluorescence | diaphorase resazurin-to-resorufin fluorescence, NADH, 16 min; bacterial (C. kluyveri) enzyme, not human | inhibition, % at 20 µM | 190,000 compounds, 0.69% hits;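 active = primary screen inhibition at 20 µM above a set limit, cut at about 50% in these data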
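material = Clostridium kluyveri diaphorase enzyme | amount = 0.14 U/mL diaphorase, enzyme working solution | schedule = incubation 16 min, room temperature | detection = fluorescence of resorufin formed from resazurin, Ex 544/Em 590 nm | benchmarks = positive control minus NADH, DMSO neutral control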
G6PDH counter: L. mesenteroides G6PDH inhibitors, counter-screen for G6PDH-coupled screening assays, biochemical, Leuconostoc mesenteroides enzyme | glucose-6-phosphate dehydrogenase [Leuconostoc mesenteroides] | Purified L. mesenteroides G6PDH, diaphorase/resazurin coupled fluorescence, 45 min | inhibition, % at 5 µM | 200,000 compounds, 0.12% hits | AID 1020, 2008; in the data active = inhibition above about 50%
HKDC1 inhibitor: HKDC1 hexokinase inhibitors, primary screen, biochemical, fluorescence, uHTS; inhibition, % at 20 µM; Q2TB90; 340,000 compounds, 0.16% hits; AID 493160, 2011; recombinant HKDC1, G6PDH/diaphorase resazurin coupled fluorescence;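 active = inhibition above about 35% when tested at 20 µM, limit read from the data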
Target sequence (Q2TB90 whole entry, looked up): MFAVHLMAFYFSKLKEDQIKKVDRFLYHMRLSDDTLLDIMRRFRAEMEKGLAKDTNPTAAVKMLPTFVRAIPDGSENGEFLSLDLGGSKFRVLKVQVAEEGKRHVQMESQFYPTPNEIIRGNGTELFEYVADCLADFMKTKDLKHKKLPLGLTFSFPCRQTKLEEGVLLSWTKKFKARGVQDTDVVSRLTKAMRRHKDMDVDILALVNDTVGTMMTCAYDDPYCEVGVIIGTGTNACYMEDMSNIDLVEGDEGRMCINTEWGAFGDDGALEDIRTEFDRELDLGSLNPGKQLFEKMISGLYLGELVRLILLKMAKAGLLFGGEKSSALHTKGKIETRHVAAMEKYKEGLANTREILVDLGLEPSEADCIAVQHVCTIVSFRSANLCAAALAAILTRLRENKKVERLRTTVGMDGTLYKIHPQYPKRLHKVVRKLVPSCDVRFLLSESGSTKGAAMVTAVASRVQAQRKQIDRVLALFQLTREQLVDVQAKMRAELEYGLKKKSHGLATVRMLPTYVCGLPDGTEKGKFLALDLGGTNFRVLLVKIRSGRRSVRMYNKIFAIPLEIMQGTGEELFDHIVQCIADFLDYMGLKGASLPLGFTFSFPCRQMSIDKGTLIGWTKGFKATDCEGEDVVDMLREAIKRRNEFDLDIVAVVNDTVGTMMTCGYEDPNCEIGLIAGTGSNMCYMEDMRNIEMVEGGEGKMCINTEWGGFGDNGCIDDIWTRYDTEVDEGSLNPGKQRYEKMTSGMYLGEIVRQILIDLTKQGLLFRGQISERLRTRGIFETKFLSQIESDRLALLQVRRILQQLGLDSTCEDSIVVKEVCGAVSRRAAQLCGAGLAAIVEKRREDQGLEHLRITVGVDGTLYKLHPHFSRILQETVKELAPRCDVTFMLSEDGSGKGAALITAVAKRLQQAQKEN
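Test system: HK5 enzyme. Quantity: 5 µg/mL HK5 final. Reagent: glucose and ATP substrates. Schedule: 90 min reaction incubation at room temperature, dark. Technique: resazurin-to-resorufin fluorescence via G6PDH and diaphorase coupling, 525/613 nm. Control set: DMSO wells with and without enzyme mix.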
PfGluPho conf: PfG6PD inhibitors, hit retest, confirmation, biochemical, fluorescence intensity, single concentration | 2,400 compounds, 34% hits | inhibition, % at 20 µM | shares compounds with PfG6PD inh | recombinant PfGluPho, NADPH-diaphorase-resazurin fluorescence;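 active = inhibition of at least 50% at 20 µM in any single replicate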
Diaph ctr 10uM: diaphorase inhibitors and chemical oxidizers, confirmation, counter-screen for P. falciparum G6PD inhibitor project, biochemical, fluorescence intensity, 10 µM NADPH; shares compounds with PfG6PD inh; diaphorase-coupled resazurin reduction, NADPH 10 uM; inhibition, % at 20 µM; 820 compounds, 39% hits;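 active = average inhibition reaching 50% or more with the compound at 20 µM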;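 note: resorufin red fluorescence formed as diaphorase reduces resazurin using NADPH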
Diaph ctr 30uM: diaphorase inhibitors and chemical oxidizers, confirmation, counter-screen for P. falciparum G6PD inhibitor project, biochemical, fluorescence intensity, 30 µM NADPH; shares compounds with PfG6PD inh; Diaphorase/resazurin coupled assay, resorufin fluorescence; inhibition, % at 20 µM; 820 compounds, 29% hits;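 active = inhibition averaging 50% or more, tested at 20 µM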
A number is an active result; – = inactive; · = not tested or not shown. An excerpt weighted towards active compounds, which were near 1.3% of everything screened.

SMILES	Diaph act CS	PfG6PD inh	Diaphorase inh	G6PDH counter	HKDC1 inhibitor	PfGluPho conf	others
Cc1ccccc1Nc1nnc(SCc2cc(=O)n3ccsc3n2)s1	–	–	–	–	–	·
O=[N+]([O-])c1ccccc1S(=O)(=O)Nc1nc2ccccc2s1	·	–	·	·	–	·
CCCN1CCC(NCC(C)c2ccccc2)CC1 (centres undefined)	·	–	·	·	–	·
CC(C)c1ccc(NC(=O)C(c2ccc3c(c2)OCO3)N2CCCCC2)cc1 (centres undefined)	–	–	–	–	–	·
O=C(Nc1cccc(O)c1)c1cc(-c2ccco2)on1	–	–	–	–	–	·
CCOC(=O)NC(N(O)c1cccc(Cl)c1)C(Cl)(Cl)Cl (centres undefined)	·	85	·	·	–	–
COc1cc(NCc2ccccc2O)c2ncccc2c1	·	65	·	·	–	56	Diaph ctr 10uM=–;Diaph ctr 30uM=–
O=C1Nc2ccccc2C(=O)C1(Cl)Cc1ccccc1 (centres undefined)	–	69.5	–	–	–	66.4	Diaph ctr 10uM=–;Diaph ctr 30uM=–
O=c1c2cc(F)ccc2sn1-c1ccccc1Cl	·	123	·	·	·	110	Diaph ctr 10uM=–;Diaph ctr 30uM=–
CCCNC(=O)c1nn2cc(Br)cnc2c1Br	–	–	–	–	–	·
Cc1ccc(N2C(=O)CC(N3CCN(c4ccc(F)cc4)CC3)C2=O)c(C)c1 (centres undefined)	·	–	·	·	–	·
CC1CCCCC12NC(=S)N(c1ccccc1)N2 (centres undefined)	·	60.1	·	·	–	–
COc1ccc(C(C#N)=C2C=CC(=NO)C=C2)cc1	·	61	·	·	–	–
COc1ccc(N2CSC3=C(C#N)C(c4cccc(OC)c4OC)CC(=O)N3C2)cc1 (centres undefined)	–	89.4	–	–	–	–
CC1CCN(c2nc3ccc(C(=O)N4CCN(Cc5ccc6c(c5)OCO6)CC4)cc3s2)CC1	–	–	–	–	–	·
CCCCCCCCC(=O)c1c(OC)oc(C=O)cc1=O	·	–	·	·	·	·
O=C(Nc1ccc(Cl)cc1)c1ccc(-n2cncn2)c([N+](=O)[O-])c1	–	84	–	–	–	–
O=C1NCCCc2c1oc1ccc(O)cc21	–	–	–	–	–	·
CCSS(=O)(=O)c1cccc2cccnc12	·	80	·	·	–	–
O=C1Nc2cc(S(=O)(=O)N3CCCC3)ccc2N2CCCC12 (centres undefined)	–	–	–	–	–	·
CCCc1nc(SCc2ccc(Cl)cc2Cl)n[nH]1	–	71.9	–	–	–	–
COc1ccc(NC(=O)C2CCCCN2S(=O)(=O)c2ccccc2)cc1S(=O)(=O)N1CCOCC1 (centres undefined)	·	–	·	·	–	·
Cc1ccccc1-n1c(Cn2c(=O)sc3ccccc32)nnc1SCC(=O)NCC1CCCO1 (centres undefined)	–	–	–	–	–	·
N#CC(C#N)=C1C=CC=CN1/C(=C\c1ccco1)C(=O)c1ccccc1	–	–	–	–	–	·
Oc1c(Cl)cc(Cl)cc1C=Nc1cc(C(F)(F)F)ccc1N1CCc2ccccc2C1	·	72	·	·	–	–
SMILES	Diaph act CS	PfG6PD inh	Diaphorase inh	G6PDH counter	HKDC1 inhibitor	PfGluPho conf	others
CC1=NN(c2nc(N)nc(/C(C#N)=C/c3ccc([N+](=O)[O-])o3)n2)C(C)(C)C1	·	69	·	·	–	–
O=C1C(=O)c2ccccc2C(O)=C1CC=C(Cl)Cl	·	–	·	·	–	·
Cc1ccc(NC(=O)c2cc([N+](=O)[O-])ccc2N2CCOCC2)cc1S(=O)(=O)N(C)C	·	78	·	·	–	–
COc1ccc(C(c2sc3nc(C)nn3c2O)N2CCc3ccccc3C2)cc1 (centres undefined)	–	59	–	–	–	–
CC(SC1=NCCN1S(=O)(=O)c1ccccc1)c1ccccc1 (centres undefined)	·	62	·	·	–	–
Cc1cc(C)c(NS(=O)(=O)c2cccc3cccnc23)c(C)c1	–	–	–	–	–	–
Nn1c(SCC(=O)Nc2cccnc2Cl)nnc1-c1ccccc1	·	62	·	·	–	50	Diaph ctr 10uM=–;Diaph ctr 30uM=–
Cc1ccc(S(=O)(=O)C=CS(=O)(=O)c2ccc(C)cc2)cc1	·	113	·	·	·	93	Diaph ctr 10uM=–;Diaph ctr 30uM=–
COc1cccc(NC(=O)CSc2nnc(-c3ccoc3C)n2C)c1	·	–	·	·	–	·
Clc1ccc2nc(-c3ccccc3)cn2c1	·	64	·	·	–	–
COc1cc(N=Cc2c(CO)cnc(C)c2O)cc(OC)c1OC	·	63	·	·	–	68	Diaph ctr 10uM=–;Diaph ctr 30uM=–
Cc1ccc(NC(=O)C2CCCN2C(=O)NC2CCCCC2)c(C)c1 (centres undefined)	–	–	–	–	–	·
COCCNC(=S)Nc1ccc(N2CCCCC2)cc1	–	64.5	–	–	–	–
CC(CCc1ccccc1)NC(=O)CCNS(=O)(=O)c1ccccc1 (centres undefined)	·	–	·	·	–	·
CN(C)C(=O)c1c(C(F)(F)F)nn(C)c1Cl	–	–	–	–	–	·
Cc1cc(OCCCC(=O)Nc2cccc(-n3cnnn3)c2)ccc1Cl	·	–	·	·	–	·
Cc1ccc(-n2nnnc2-c2ccccc2Br)cc1	·	62	·	·	–	–
CCOc1ccc2ccccc2c1/C=N/NC(=O)CC1(C)OCCCO1	–	76.6	–	–	–	57.4	Diaph ctr 10uM=59.5;Diaph ctr 30uM=55.4
COc1ccc(N(C)C(=O)c2cnc(N3CCN(c4ncccn4)CC3)c3ccccc23)cc1	–	–	–	–	–	·
O=C1CC(C(=O)N2CCN(c3ccccn3)CC2)CN1Cc1ccccc1Cl (centres undefined)	·	–	·	·	–	·
COC(=O)[C@H](CC(C)C)N1Cc2cc(OC)cc(OC)c2-c2ccccc2S1(=O)=O	·	65	·	·	–	–
CC1=CC(=O)C(Sc2ccc(C)cc2)=CC1=O	·	123.9	·	·	·	109.0	Diaph ctr 10uM=90.5;Diaph ctr 30uM=63.8
O=C(c1cccc(C(=O)N2CCN(c3ncccn3)CC2)c1)N1CCN(c2ncccn2)CC1	–	–	–	–	–	·
Cc1cc(S(=O)(=O)Nc2cccc([N+](=O)[O-])c2)c(C)s1	·	–	·	·	–	·
O=C(CSc1nc2ccccc2o1)N/N=C/c1ccccc1	–	69.3	–	–	–	68.3	Diaph ctr 10uM=61.5;Diaph ctr 30uM=52.4
CC1=CC(C)(C)Nc2ccc(OC(=O)CN3C(=O)c4cccc5cccc(c45)C3=O)cc21	–	91.1	58.1	–	–	85.4	Diaph ctr 10uM=–;Diaph ctr 30uM=–
